Bioassay records (PubChem)
Sampled rows, rich in hits. Any-hit rate of the full collection: about 3.8%.
KCNK9 block: inhibitors of human KCNK9 two-pore domain potassium channel; Q9NPC2; HEK293 KCNK9, FluxOR thallium flux fluorescence; hits give low values; B-score at 10 µM; 310,000 tested, 1.2% active;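 active = ratio B-score over 3 SD below the library mean, with starting fluorescence within 5 SD of its mean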;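 also: negative B-score means less thallium flux so channel inhibition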
Target sequence (Q9NPC2 whole entry, looked up, the tested form may be a part): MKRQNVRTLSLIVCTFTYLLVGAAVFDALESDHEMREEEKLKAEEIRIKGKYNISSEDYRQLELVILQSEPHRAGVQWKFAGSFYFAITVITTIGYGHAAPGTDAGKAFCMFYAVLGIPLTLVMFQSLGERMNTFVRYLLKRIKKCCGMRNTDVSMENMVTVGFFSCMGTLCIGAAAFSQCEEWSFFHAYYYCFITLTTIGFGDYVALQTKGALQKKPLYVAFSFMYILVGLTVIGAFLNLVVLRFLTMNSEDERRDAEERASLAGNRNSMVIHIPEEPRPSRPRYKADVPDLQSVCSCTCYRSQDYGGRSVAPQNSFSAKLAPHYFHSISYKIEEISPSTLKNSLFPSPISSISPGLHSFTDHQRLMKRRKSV
Kir21 inh: inhibitors of mouse Kir2.1 inward-rectifier potassium channel; P35561; HEK293-Kir2.1, FluxOR thallium flux fluorescence; hits give low values; B-score at 10 µM; 310,000 tested, 0.85% active; AID 1672;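 active = fluorescence ratio B-score at or below minus 3 SD of library scores, with starting-brightness B-score within 2 SD, cut at about -4.2 in these data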;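 also: channel flux triggered by added potassium and thallium sulfate stimulus; B-score of peak minus minimum fluorescence over baseline after thallium stimulus; more negative B-score means stronger Kir2.1 block with less thallium influx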
hERG rescue: shields human hERG channel from block by proarrhythmic agents; Q12809; 310,000 tested, 0.51% active; activation (rescue from dofetilide block), less the hit threshold, % at 10 µM; CHO-hERG, FluxOR thallium flux, dofetilide IC70 present; AID 1511;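 active = activation above the mean of controls blocked by dofetilide plus 5 SD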;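 also: thallium influx through hERG after potassium depolarization seen as dye fluorescence rise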
KCNQ1 act: potentiators or activators of human KCNQ1 potassium channel. 310,000 tested, 0.35% active. CHO-K1 KCNQ1, thallium flux FluxOR fluorescence; hits give high values. B-score at 10 µM. P51787;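 active = fluorescence ratio B-score, a plate-corrected score, at least three library SD, with initial intensity B-score within 5 SD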
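assay system = CHO-K1 cells stably expressing KCNQ1 | medium = assay buffer, equal DMSO in all wells | timing = 37 °C overnight plating, 90-min dark dye load, 20-min compound pretreatment | measured by = kinetic FluxOR thallium fluorescence, 10-s 1-Hz baseline, 110-s post-stimulus read | measure = fluorescence change relative to baseline, converted to B score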
KCNQ1 block: blocks the human KCNQ1 potassium channel | P51787 | CHO-K1 KCNQ1, FluxOR thallium flux fluorescence; hits give high values | B-score at 10 µM | 310,000 tested, 1.3% active | AID 2642;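 active = compounds whose thallium flux B-score, printed positive for inhibition, exceeds three library SD while starting fluorescence stays within three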;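 also: channel opened by potassium depolarization with thallium stimulus after 20 min compound exposure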
KCNK3 block: human KCNK3 channel inhibition, primary screen. O14649. CHO-KCNK3 thallium flux, FluxOR fluorescence; hits give low values. B-score at 10 µM. 340,000 tested, 0.84% active. AID 602410;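 active = B-score under library mean minus 4 SD, starting fluorescence ratio at most library mean plus 5 SD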;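 also: more negative B-score means stronger inhibition of thallium flux through KCNK3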
KCNK9 block conf: human KCNK9 inhibitor confirmation; AID 492992; 4,900 tested, 43% active; inhibition, % at 10 µM; HEK293 KCNK9 cells, FluxOR thallium flux fluorescence; shares compounds with KCNK9 block;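 active = thallium signal inhibited by more than 5 SD of the compound-free buffer control wells, on both duplicate plates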;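 also: 0% = assay buffer control wells without compound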
Kir21 sel: mouse Kir2.1 off-target activity of KCNK9 modulators; 4,900 tested, 4% active; shares compounds with KCNK9 block; Kir2.1 cells, FluxOR thallium flux fluorescence; inhibition, % at 10 µM; AID 492993;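 active = thallium signal drop more than 5 SD beyond the mean of the no-compound control wells, seen in both duplicate plates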;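 also: signal is fluorescence rise after thallium addition divided by baseline fluorescence; plate controls were assay buffer only for no effect and full block by chlorpromazine control for full effect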
HEK293 Tl ctr: second check of KCNK9 modulator effects in non-induced HEK293 cells; shares compounds with KCNK9 block; FluxOR thallium flux; inhibition, % at 10 µM; 4,900 tested, 40% active; AID 492997;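 active = thallium signal drop beyond 5 SD of the untreated control mean, on both duplicate plates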;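 also: plate controls were buffer only IC0 wells for no effect and SID17386958 at its maximal inhibitory level for full effect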
The depositor's hits bear a star; i = inactive; / = not tested or not shown.

SMILES	KCNK9 block	Kir21 inh	hERG rescue	KCNQ1 act	KCNQ1 block	KCNK3 block	KCNK9 block conf	Kir21 sel	HEK293 Tl ctr
COc1ccc2nc(SCC(=O)O)nc(C)c2c1	/	/	/	/	/	i	/	/	/
CCn1cc(CCCC(=O)NCc2ccc(OC)cc2)c2ccccc21	i	-2.5	-3	i	i	i	i	i	i
Cc1ccc(S(=O)(=O)N2CCN(C(=O)CN3C(=O)c4ccccc4C3=O)CC2)c(C)c1	/	/	/	/	/	i	/	/	/
COC(=O)c1sc(-c2ccc(C(C)(C)C)cc2)cc1NC(=O)CSCC(=O)O	i	0.82	-8	i	i	i	i	i	i
COc1ccc(CNCC(O)(c2ccccc2)c2ccccc2)cc1OC	i	-0.84	-9	i	i	i	/	/	/
CCOC(=O)N1CCN(S(=O)(=O)c2c(C(=O)N3CCCCC3)c(C)n(C)c2C)CC1	i	-0.09	-5	i	i	i	/	/	/
O=c1c2ccccc2n(CC(O)CN2CCOCC2)c2ccccc12 (centres undefined)	-14*	0.67	-2	i	i	i	33%*	i	i
C=CCN1C(=O)c2ccc(C(=O)N(C)CC(=O)Nc3c(C)cccc3C)cc2C1=O	i	-6.7e-16	-15	i	i	i	/	/	/
COc1ccc(/C=C2/C(=O)ON=C2C)cc1Cl	i	0.34	-1	i	i	i	/	/	/
Cc1c(C(=O)NCc2nnc(-c3ccccc3)o2)oc2c(F)cccc12	i	0.19	-9	i	i	i	/	/	/
COc1ccccc1N1CCN(c2nc(C)nc3c2oc2ccccc23)CC1	-14*	1.3	-27	i	i	-9*	i	i	32%*
Cc1cc(CN(C)Cc2ccc(OCC(O)CN(C)Cc3ccccc3)cc2)on1 (centres undefined)	i	-3.2	-11	i	i	i	/	/	/
Cn1cnc2cc(NCc3ccccc3O)ccc21	i	0.56	1	i	i	i	/	/	/
COC(=O)CSc1ncnc2c(C)csc12	i	-1.3	-6	i	i	i	/	/	/
CCN1/C(=C/C=C/c2sc3ccccc3[n+]2CC)Sc2ccccc21	-24*	-1.4	-21	i	i	-13*	i	i	i
OC(CSc1ccccc1Cl)CN1CCN(c2ccccc2F)CC1 (centres undefined)	i	-0.07	-17	i	i	i	i	i	i
O=C(CSc1nc2ccsc2c(=O)n1Cc1ccccc1)NCC1CCCO1 (centres undefined)	i	-1.2	-12	i	i	i	/	/	/
CCOC(=O)C1=C(COc2ccc(C)cc2)NC(=O)NC1c1cc(C)ccc1C (centres undefined)	i	-5.5	-4	i	i	i	/	/	/
CCc1nnc(NS(=O)(=O)c2ccc(NC(=O)c3ccc(Cl)cc3)cc2)s1	i	1	-10	i	i	i	/	/	/
CCSc1nnc(-c2ccccc2N=Cc2c(C)[nH]n(-c3ccccc3)c2=O)c(=O)[nH]1	i	-0.39	0	i	i	i	/	/	/
CCOC(=O)c1cc2c(ccc3ccccc32)oc1=O	i	-0.42	-6	i	i	i	/	/	/
CC1CN(S(=O)(=O)c2ccc(C(=O)Nc3nnc(-c4ccccn4)o3)cc2)CC(C)O1 (centres undefined)	i	-0.18	-8	i	i	i	/	/	/
Cc1c(NC(=O)C(C)OC(=O)/C=C/c2ccc(OC(F)F)cc2)c(=O)n(-c2ccccc2)n1C (centres undefined)	i	0.38	-7	i	i	i	/	/	/
CCOC(=O)c1ccc(N=c2sc(C(=O)OC)cc(=O)n2Cc2ccco2)cc1	i	0.88	-7	i	i	i	i	i	38%*
COc1ccccc1OCc1ccc(C(=O)Nc2ccccc2F)cc1	i	-1.2	-3	i	i	i	/	/	/
SMILES	KCNK9 block	Kir21 inh	hERG rescue	KCNQ1 act	KCNQ1 block	KCNK3 block	KCNK9 block conf	Kir21 sel	HEK293 Tl ctr
COCc1ccccc1C1=CC(=O)C[C@H](c2ccc(OC)cc2)C1	/	/	/	/	/	i	/	/	/
CCOc1c2ccc(C(=O)NCc3ccc(OC)cc3)cc2nn1CCOC	i	-0.93	-4	i	i	i	/	/	/
N/C(Cc1ccc(Cl)cc1)=N\OC(=O)c1ccc2ccccc2c1	i	1.8	-2	i	i	i	/	/	/
CCc1ccc2nc(SCC(=O)NCC3CCCO3)c(C#N)cc2c1 (centres undefined)	i	0.15	-4	i	i	i	i	i	i
O=c1cc2c(c(-c3ccccc3)n1Cc1ccccc1)[C@H](CCO)NC2	/	/	/	/	/	i	/	/	/
Cc1nn(-c2ccccc2)c2ncc(C(=O)c3cc(Cl)ccc3O)cc12	i	-0.69	-7	i	i	i	/	/	/
CCN(CC)c1c([N+](=O)[O-])c(=O)n(C)c2ccccc12	i	-2.1	-10	i	i	i	/	/	/
NC(=O)CC(NC(=O)Cc1ccc(Cl)cc1)c1ccc(NCCOc2ccccc2)c([N+](=O)[O-])c1 (centres undefined)	i	0.68	-8	i	i	i	/	/	/
CC(C)c1ccc(NC(=O)Cn2ncn3c(cc4ccccc43)c2=O)cc1	i	1.1	-11	i	i	i	/	/	/
COc1ccc(/C=N/NC(=O)CSc2nnc(CCCc3ccc(OC)c(C)c3)o2)cc1	i	1.9	-16	i	i	i	i	i	i
CCc1cccc(CC)c1NC(=O)CSc1nnc(C2CC2)n1C	i	0.25	-6	i	i	i	/	/	/
Cc1ccccc1COC(=O)CNC(=O)c1sc2ccccc2c1Cl	i	0.05	-16	i	i	i	i	i	i
CCn1c(SCCOc2ccc(Cl)cc2)nnc1-c1cccs1	i	-5.8*	-11	i	i	i	i	i	i
CCN(C(=O)CSc1nc2cc(Cl)ccc2c(=O)n1Cc1ccco1)C1CCS(=O)(=O)C1 (centres undefined)	-10*	-2.5	0	i	i	i	i	i	i
